# Laboratory results reported in ChEMBL document CHEMBL3286203, “Reactive oxygen species (ROS) inducible DNA cross-linking agents and their effect on cancer cells and normal lymphocytes” (J Med Chem, 2014).
# Active and inactive are the calls of the source. The rule behind the calls is not given here.
# How the values were obtained:
# [1] = test system: CCRF-CEM; assay: Cytotoxicity against human CCRF-CEM cells after 48 hrs by SRB assay; type: functional
# Summary of the method: (§1)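 GI50 was determined in the NCI Developmental Therapeutics Program in vitro 60-line cancer screen. Tumour lines were maintained in RPMI 1640 containing 5% FBS and 2 mM L-glutamine. Cells were inoculated at 5000–40 000 cells/well according to each line's doubling time before drug exposure.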
# [2] = test system: PC-3; assay: Cytotoxicity against human PC3 cells assessed as growth inhibition at 10 uM after 48 hrs by SRB assay; type: functional, cell-based
# Summary of the method: (§2)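 Single-dose screen run by the NCI Developmental Therapeutics Program (NCI-60). Cells were grown in RPMI 1640 with 5% fetal bovine serum and 2 mM L-glutamine. They were plated at 5000–40 000 cells/well, depending on doubling time. Each line was run in two plates and exposed to 10 μM drug for 48 h at 37 °C, 5% CO2, 100% humidity. Read-out was growth percent.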
# [3] = test system: MCF7; assay: Cytotoxicity against human MCF7 cells assessed as growth inhibition at 10 uM after 48 hrs by SRB assay; type: functional, cell-based; summary of the method: as §2
# [4] = test system: NCI/ADR-RES; assay: Cytotoxicity against human NCI-ADR-RES cells assessed as growth inhibition at 10 uM after 48 hrs by SRB assay; type: functional, cell-based; summary of the method: as §2
# [5] = test system: NCI-H460; assay: Cytotoxicity against human NCI-H460 cells assessed as growth inhibition at 10 uM after 48 hrs by SRB assay; type: functional, cell-based; summary of the method: as §2
# [6] = Cytotoxicity against human OVCAR8 cells after 48 hrs by SRB assay; type: functional; settings: OVCAR-8, 48 h
# Summary of the method: (§3)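 GI50 from the NCI Developmental Therapeutics Program in vitro human tumor cell screen. Cell lines were maintained in RPMI 1640 with 5% fetal bovine serum and 2 mM L-glutamine. They were seeded at 5000–40 000 cells/well, depending on each line's doubling time, then exposed to drug for 48 h at 37 °C, 5% CO2.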
# [7] = test system: SK-MEL-2; assay: Cytotoxicity against human SK-MEL-2 cells assessed as growth inhibition at 10 uM after 48 hrs by SRB assay; type: functional, cell-based; summary of the method: as §2
# [8] = test system: MCF7; assay: Cytotoxicity against human MCF7 cells after 48 hrs by SRB assay; type: functional; settings: MCF7, 48 h; summary of the method: as §1
# [9] = test system: NCI-H226; assay: Cytotoxicity against human NCI-H226 cells assessed as growth inhibition at 10 uM after 48 hrs by SRB assay; type: functional, cell-based; summary of the method: as §2
# [10] = test system: SF-539; assay: Cytotoxicity against human SF539 cells after 48 hrs by SRB assay; type: functional; settings: SF-539, 48 h; summary of the method: as §3
# [11] = test system: A498; assay: Cytotoxicity against human A498 cells assessed as growth inhibition at 10 uM after 48 hrs by SRB assay; type: functional, cell-based
# Summary of the method: (§4)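 NCI DTP 60-cell-line screen run at the NCI. Cells were grown in RPMI 1640 with 5% FBS and 2 mM L-glutamine. They were seeded at 5000–40 000 cells/well depending on doubling time and grown in two plates per line. Each was exposed to a single 10 μM dose for 48 h at 37 °C, 5% CO2, 95% air, 100% humidity. Read-out was percent growth.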
# [12] = test system: SNB-19; assay: Cytotoxicity against human SNB19 cells assessed as growth inhibition at 10 uM after 48 hrs by SRB assay; type: functional, cell-based
# Summary of the method: (§5)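 NCI-60 DTP human tumour line screen. Cells grown in RPMI 1640 with 5% fetal bovine serum and 2 mM L-glutamine, plated at 5000–40 000 cells/well according to doubling time. Single dose of 10 μM for 48 h at 37 °C, 5% CO2, 95% air, 100% humidity, two plates per line. Read-out is growth percent.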
# [13] = test system: HL-60(TB); assay: Cytotoxicity against human HL-60(TB) cells after 48 hrs by SRB assay; type: functional; settings: HL-60, 48 h; summary of the method: as §1
# [14] = test system: T47D; assay: Cytotoxicity against human T47D cells assessed as growth inhibition at 10 uM after 48 hrs by SRB assay; type: functional, cell-based; summary of the method: as §5
# [15] = test system: COLO 205; assay: Cytotoxicity against human COLO205 cells assessed as growth inhibition at 10 uM after 48 hrs by SRB assay; type: functional, cell-based; summary of the method: as §4
# [16] = test system: HCT-15; assay: Cytotoxicity against human HCT15 cells assessed as growth inhibition at 10 uM after 48 hrs by SRB assay; type: functional, cell-based; summary of the method: as §4
# [17] = test system: SK-MEL-5; assay: Cytotoxicity against human SK-MEL-5 cells assessed as growth inhibition at 10 uM after 48 hrs by SRB assay; type: functional, cell-based; summary of the method: as §2
# [18] = test system: SNB-75; assay: Cytotoxicity against human SNB75 cells assessed as growth inhibition at 10 uM after 48 hrs by SRB assay; type: functional, cell-based; summary of the method: as §5
# [19] = Cytotoxicity against human OVCAR5 cells after 48 hrs by SRB assay; type: functional; settings: OVCAR-5, 48 h; summary of the method: as §3
# [20] = test system: TK-10; assay: Cytotoxicity against human TK10 cells assessed as growth inhibition at 10 uM after 48 hrs by SRB assay; type: functional, cell-based; summary of the method: as §5
# [21] = test system: RPMI-8226; assay: Cytotoxicity against human RPMI8226 cells assessed as growth inhibition at 10 uM after 48 hrs by SRB assay; type: functional, cell-based; summary of the method: as §2
# [22] = test system: A549; assay: Cytotoxicity against human A549 cells assessed as growth inhibition at 10 uM after 48 hrs by SRB assay; type: functional, cell-based; summary of the method: as §4
# [23] = test system: A549; assay: Cytotoxicity against human A549 cells after 48 hrs by SRB assay; type: functional; settings: A549, 48 h; summary of the method: as §1
# [24] = Cytotoxicity against human OVCAR4 cells after 48 hrs by SRB assay; type: functional; settings: OVCAR-4, 48 h; summary of the method: as §3
# [25] = test system: NCI-H322M; assay: Cytotoxicity against human NCI-H322M cells assessed as growth inhibition at 10 uM after 48 hrs by SRB assay; type: functional, cell-based; summary of the method: as §2
# [26] = test system: Hs-578T; assay: Cytotoxicity against human Hs578T cells assessed as growth inhibition at 10 uM after 48 hrs by SRB assay; type: functional, cell-based; summary of the method: as §4
# [27] = test system: CAKI-1; assay: Cytotoxicity against human Caki1 cells assessed as growth inhibition at 10 uM after 48 hrs by SRB assay; type: functional, cell-based; summary of the method: as §4
# [28] = test system: OVCAR-5; assay: Cytotoxicity against human OVCAR5 cells assessed as growth inhibition at 10 uM after 48 hrs by SRB assay; type: functional, cell-based; summary of the method: as §2
# [29] = test system: SW-620; assay: Cytotoxicity against human SW620 cells assessed as growth inhibition at 10 uM after 48 hrs by SRB assay; type: functional, cell-based; summary of the method: as §5
# [30] = test system: OVCAR-3; assay: Cytotoxicity against human OVCAR3 cells assessed as growth inhibition at 10 uM after 48 hrs by SRB assay; type: functional, cell-based; summary of the method: as §2
# [31] = test system: SF-268; assay: Cytotoxicity against human SF268 cells assessed as growth inhibition at 10 uM after 48 hrs by SRB assay; type: functional, cell-based; summary of the method: as §2
# [32] = test system: DU-145; assay: Cytotoxicity against human DU145 cells assessed as growth inhibition at 10 uM after 48 hrs by SRB assay; type: functional, cell-based; summary of the method: as §4
# [33] = Induction of [32P]-labeled 49-mer oligonucleotide duplex DNA 12 with GNC sequence at terminus (unknown origin) interstrand cross-linking at 1 mM after 16 hrs by PAGE
# Summary of the method: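 32P-labelled 12a (1.0 μM) annealed with 1.5 equiv of 12b in 10 mM potassium phosphate pH 7 / 100 mM NaCl (65 °C for 3 min, then slow cooling). Duplex incubated with compound (final 1 μM–5 mM), with or without H2O2, in NaCl and potassium phosphate pH 8 at room temperature for 16 h. Quenched in formamide; 20% denaturing PAGE.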
# [34] = test system: HOP-62; assay: Cytotoxicity against human HOP62 cells after 48 hrs by SRB assay; type: functional; settings: HOP-62, 48 h; summary of the method: as §1
smiles,measurement,setting,value
CC1(C)OB(c2ccc(N(CCCl)CCBr)cc2)OC1(C)C,GI50,[1],5.03 µM
same,growth inhibition (GI),[2],Active
same,growth inhibition (GI),[3],Active
same,growth inhibition (GI),[4],Active
same,growth inhibition (GI),[5],Active
same,GI50,[6],11.9 µM
same,growth inhibition (GI),[7],Active
same,GI50,[8],5.03 µM
same,growth inhibition (GI),[9],Active
same,GI50,[10],6.37 µM
same,growth inhibition (GI),[11],Active
same,growth inhibition (GI),[12],Active
same,GI50,[13],5.11 µM
same,growth inhibition (GI),[14],Active
same,growth inhibition (GI),[15],Active
same,growth inhibition (GI),[16],Active
same,growth inhibition (GI),[17],Active
same,growth inhibition (GI),[18],Active
same,GI50,[19],25.9 µM
same,growth inhibition (GI),[20],Active
same,growth inhibition (GI),[21],Active
same,growth inhibition (GI),[22],Active
same,GI50,[23],4.88 µM
same,GI50,[24],14.4 µM
same,growth inhibition (GI),[25],Active
same,growth inhibition (GI),[26],Active
same,growth inhibition (GI),[27],Active
same,growth inhibition (GI),[28],Active
same,growth inhibition (GI),[29],Active
same,growth inhibition (GI),[30],Active
same,growth inhibition (GI),[31],Active
same,growth inhibition (GI),[32],Active
same,Activity,[33],inactive
same,GI50,[34],10.9 µM
